From ChEMBL document CHEMBL5390213 (ACS Med Chem Lett, 2023) come the findings set out here.

Data set [1] has as its system CHP-134. Put plainly: Growth inhibition of MYCN-amplified human CHP-134 cells assessed as reduction in cell viability measured after 3 days by Celltiter-glo assay. The data set is classed as functional. Conditions: CHP-134, 72 h, time 3 day. The essentials: (§1)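 MYCN-amplified Kelly and CHP-134 neuroblastoma cells were exposed to a nine-point serial dilution for 3 days. Viability was read by CellTiter-Glo and normalized to DMSO-treated cells, and GI50 was calculated. Values are reported with standard error of the mean. The highest dose tested was 5.00 or 2.50 μM.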
On the technique in general: ATP-based viability assays read luminescence as a measure of living cells.

Data set [2] can be described thus: Growth inhibition of MYCN-amplified human Kelly cells assessed as reduction in cell viability measured after 3 days by Celltiter-glo assay. Format: functional. Conditions: 72 h, time 3 day. Put shortly:
as §1

For data set [3], the system named is Kelly. As to the kind of experiment: Induction of cell cycle arrest in human Kelly cells assessed as increase in cyclin B1 expression at 100 nM measured after 24 hrs by Western blot analysis. The data set is classed as functional, cell-based. Put shortly: (§2)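 Lysates immunoblotted for mitotic markers cyclin B1 and histone H3 phosphorylated at Ser10. GAPDH used as loading control. Levels compared against DMSO vehicle.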
In general terms: In western blotting, separated proteins are transferred to a membrane and probed.

The subject of data set [4] is CHP-134. Put plainly: Induction of cell cycle arrest in human CHP-134 cells at 100 nM measured after 24 hrs by PI/RNAse staining based flow cytometric analysis. The data set is classed as functional. The essentials: (§3)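 Cell cycle phase distribution, including G2/M fraction, quantified. n = 3 biological replicates, standard error. Unpaired two-tailed t test.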
The test system of data set [5] is SK-N-BE(2)-C. Put plainly: Antiproliferative activity against MYCN-amplified human SK-N-BE(2)-C cells assessed as reduction in cell viability measured after 3 days by Cell titer-glo assay. Format: functional, cell-based. Conditions: time 3.0 day.
Data set [6] relates to Kelly. As to the kind of experiment: Induction of cell cycle arrest in human Kelly cells assessed as increase in phospho-histone H3 expression at 100 nM measured after 24 hrs by Western blot analysis. Format: functional, cell-based. Put shortly:
as §2

The test system of data set [7] is CHP-134. Put plainly: Induction of cell cycle arrest in human CHP-134 cells assessed as increase in phospho-histone H3 expression at 100 nM measured after 24 hrs by Western blot analysis. Format: functional, cell-based. Put shortly:
as §2

Data set [8] can be described thus: Microsomal stability in human liver microsomes assessed as half life. Format: ADME, Microsome.
Data set [9] relates to CHP-134. Put plainly: Induction of cell cycle arrest in human CHP-134 cells assessed as increase in cyclin B1 expression level at 100 nM measured after 24 hrs by Western blot analysis. Format: functional, cell-based. Put shortly:
as §2

Data set [10] addresses T1, Tubulin (Homo sapiens) (UniProt P68371+Q9H4B7+P0DPH7+P68366+Q13509+Q71U36+P04350+Q3ZCM7+P07437+P68363+Q9BQE3+Q6PEY2+Q13885+Q9BVA1+Q9BUF5). As to the kind of experiment: Disruption of microtubule network in human Kelly cells at 100 nM incubated for 24 hrs by DAPI staining based immunofluorescence analysis. The data set is classed as cell-based. The essentials: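 Immunostained for α-tubulin (Alexa-488) with DAPI nuclear counterstain. Microtubule network integrity and tubulin compaction around nuclei assessed from representative images.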

Data set [11] concerns Kelly. As to the kind of experiment: Induction of cell cycle arrest in human Kelly cells assessed as accumulation of cells in G2/M phase at 100 nM measured after 24 hrs by PI/RNAse staining based flow cytometric analysis. The data set is classed as functional. Put shortly: as §3
Background: A flow cytometer gives signals particle by particle.

Data set [12] has as its target T1, Tubulin (Homo sapiens). As to the kind of experiment: Inhibition of tubulin polymerization (unknown origin) assessed as destabilization of microtubule formation at 5 uM incubated for 45 mins by plate reader analysis. Format: protein-complex assay.
Data set [13] has as its system Kelly. Put plainly: Induction of cell cycle arrest in human Kelly cells assessed as increase in phospho-histone H3 expression at 500 nM measured after 24 hrs by Western blot analysis. The data set is classed as functional, cell-based. Put shortly: (§4)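 Protein lysates were immunoblotted for the mitotic markers cyclin B1 and histone H3 phosphorylated at Ser10, with GAPDH as the loading control.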

Data set [14] deals with Kelly. As to the kind of experiment: Induction of cell cycle arrest in human Kelly cells assessed as increase in cyclin B1 expression at 500 nM measured after 24 hrs by Western blot analysis. The data set is classed as functional, cell-based. The essentials:
as §4

Data set [15] relates to CHP-134. As to the kind of experiment: Induction of cell cycle arrest in human CHP-134 cells assessed as increase in phospho-histone H3 expression at 500 nM measured after 24 hrs by Western blot analysis. The data set is classed as functional, cell-based. Put shortly: as §4
Data set [16] deals with T1, Tubulin (Homo sapiens). As to the kind of experiment: Disruption of microtubule network in human Kelly cells at 500 nM incubated for 24 hrs by DAPI staining based immunofluorescence analysis. The data set is classed as cell-based. Put shortly:
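Cells were then immunostained for α-tubulin (Alexa-488), with nuclei counterstained by DAPI. The microtubule network was examined in representative images.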

In data set [17] the test system is Kelly. Put plainly: Effect on cell cycle distribution in human Kelly cells at 500 nM measured after 24 hrs by PI/RNAse staining based flow cytometric analysis. The data set is classed as functional. Put shortly:
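Kelly cells were treated with 500 nM compound or DMSO for 24 h. Cell cycle phase distribution was then profiled and quantified, with n = 3 biological replicates and standard error shown.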

Data set [18] relates to CHP-134. As to the kind of experiment: Induction of cell cycle arrest in human CHP-134 cells assessed as increase in cyclin B1 expression level at 500 nM measured after 24 hrs by Western blot analysis. The data set is classed as functional, cell-based. Put shortly:
as §4

SMILES strings stand for the structures. Calls of active or inactive are those of the source. No cut-off for these calls is given here.

In general, GI50 refers to the concentration that inhibits growth by half. As for `Cc1ccc(-c2cn3ccnc(-c4cc(Cl)c(F)c(Cl)c4)c3n2)cc1`, the 50% growth inhibitory concentration (GI50) in data set [1] and in data set [2] was above 2500 nM in each case.

The half-life is how long it takes for the measured level to halve. Take `COc1cc(-c2nccn3cc(-c4ccc(C)cc4)nc23)cc(OC)c1OC`: the result in [3], in [4], in data set [5], in data set [6], in data set [7] and in [9] was Active. The result in data set [10] and in [11] was Active. The GI50 amounted to 7 nM in [1] and 12 nM in [2]. In addition, the half-life in data set [8] is 26 min. Besides, the inhibition entry in [12] was “Active”.

Regarding `COc1cc2c(c(OC)c1OC)-c1ccc(OC)c(=O)cc1[C@@H](NC(C)=O)CC2` [COLCHICINE], the result in [3], in [6], in data set [7] and in data set [9] was Active. In addition, the GI50 in data set [1] is 8 nM; in data set [2], 9 nM. In addition, the half-life in data set [8] was above 60 min.

Consider `COc1cc(-c2cccc3nc(-c4ccc(C)cc4)cn23)cc(OC)c1OC`, for which the GI50 in data set [1] stood at 3320 nM; in [2], 4920 nM.

`COc1cc(-c2cccn3cc(-c4ccc(F)cc4)nc23)cc(OC)c1OC`: the concentration for 50% growth inhibition (GI50) was 1610 nM in data set [1] and 3000 nM in [2].

As to `COc1cc(-c2cccn3cc(-c4ccc(C(F)(F)F)cc4)nc23)cc(OC)c1OC`, the GI50 was 2090 nM in data set [1] and above 5000 nM in [2].

For `COc1cc(-c2cccn3cc(-c4ccc(Cl)cc4)nc23)cc(OC)c1OC`, the GI50 in data set [1] worked out at 1620 nM; in [2], 3420 nM.

In the case of `COc1c(Br)cc(-c2nccn3cc(-c4ccc(C)cc4)nc23)cc1Br`, the figures for the GI50 in data set [1] and in [2] were 469 nM and 504 nM, respectively.

As for `COc1c(Cl)cc(-c2nccn3cc(-c4ccc(C)cc4)nc23)cc1Cl`, the GI50 stood at 79 nM in [1] and 165 nM in [2]. Moreover, the result in data set [5] was Active. In data set [12], the inhibition entry was “Active”.

Turning to `COc1ccc(-c2cn3cccc(-c4cc(OC)c(OC)c(OC)c4)c3n2)cc1`, the GI50 in data set [1] stood at 511 nM; in [2], 1370 nM.

For the compound `COc1cc(-c2cccn3cc(-c4ccc(C)cc4)nc23)cc(OC)c1OC`, the concentration for 50% growth inhibition (GI50) came out at 152 nM in [1] and 217 nM in data set [2]. Further, in data set [12], the inhibition result was “Active”.

On to `Cc1ccc(-c2cn3ccnc(-c4cc(F)cc(F)c4)c3n2)cc1`, for which the GI50 in [1] was 474 nM; in data set [2], 438 nM.

With `COc1cc(-c2cc(C)cn3cc(-c4ccc(C)cc4)nc23)cc(OC)c1OC`, the GI50 in data set [1] is 381 nM; in data set [2], 717 nM.

In the case of `COc1c(F)cc(-c2nccn3cc(-c4ccc(C)cc4)nc23)cc1F`, the result in data set [13], in [14], in data set [15], in [16], in data set [17] and in [18] was inactive. Besides, the values for the GI50 in data set [1] and in data set [2] were 175 nM and 402 nM, respectively. In addition, the outcome in data set [5] was Active. In addition, in [8], the half-life was determined as 36.1 min. Besides, in [12], the inhibition entry is “Active”.
